Screens as filed in PubChem BioAssay.
In the library only some 5.7% were active in any assay of this set; here they are far more common.
CSC inhib: cancer stem cell inhibition; cancer stem cell-like cells viability, luminescence; inhibition, % at 7.5 µM; 300,000 tested, 1.1% active; AID 2717; in the data active means inhibition above about 75%; inconclusive means no clear call, values can overlap the other calls; tested in HMLE shEcad cells
T cruzi repl: T. cruzi replication inhibition; T. cruzi beta-gal in NIH3T3, luminescence, 90 h; inhibition, % (test concentration not listed); 300,000 tested, 1.4% active;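 active means mean inhibition across valid replicates above about 55%, limit read from the data; inconclusive means mean below that limit but half or more replicates reach it; inactive means mean below it, under half of replicates reach it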;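 further: signal also drops with host cell toxicity which is not excluded here; 0% = plate median of DMSO wells and 100% = zero luminescence signal; higher percent means less beta-gal luminescence so fewer parasites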
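compound dosing = single 50 nL compound addition per well in DMSO | material = NIH/3T3 host cells with β-galactosidase reporter T. cruzi | input = 5,000 host fibroblasts per well | timing = ≥90 h infection period, 3 h prior cell attachment | read-out basis = percent inhibition of parasite-derived β-gal signal | detection = GalScreen β-gal luminescence, detergent lysis, 60 min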
Mdm2 MdmX PPI: disrupts the human Mdm2-MdmX interaction; O15151+Q00987; SaOS-2 split-luciferase Mdm2/MdmX complementation, luminescence; inhibition, % at 8 µM; 330,000 tested, 3% active;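 active means inhibition of at least 50% at 8 µM in the primary screen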
Target sequence (O15151 whole entry, looked up): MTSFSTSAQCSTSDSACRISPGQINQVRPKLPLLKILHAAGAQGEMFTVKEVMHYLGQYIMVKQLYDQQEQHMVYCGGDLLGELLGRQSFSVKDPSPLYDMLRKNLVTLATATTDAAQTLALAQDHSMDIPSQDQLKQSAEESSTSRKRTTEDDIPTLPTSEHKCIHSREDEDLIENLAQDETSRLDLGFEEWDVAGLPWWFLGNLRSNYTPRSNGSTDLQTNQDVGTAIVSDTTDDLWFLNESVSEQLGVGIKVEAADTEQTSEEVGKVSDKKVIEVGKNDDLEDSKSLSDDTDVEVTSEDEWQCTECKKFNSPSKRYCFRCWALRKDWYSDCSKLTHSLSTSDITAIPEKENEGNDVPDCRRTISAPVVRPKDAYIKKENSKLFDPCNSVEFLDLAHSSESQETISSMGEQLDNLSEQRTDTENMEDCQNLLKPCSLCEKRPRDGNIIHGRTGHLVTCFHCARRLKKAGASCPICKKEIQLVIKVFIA
Target sequence (Q00987 whole entry, looked up): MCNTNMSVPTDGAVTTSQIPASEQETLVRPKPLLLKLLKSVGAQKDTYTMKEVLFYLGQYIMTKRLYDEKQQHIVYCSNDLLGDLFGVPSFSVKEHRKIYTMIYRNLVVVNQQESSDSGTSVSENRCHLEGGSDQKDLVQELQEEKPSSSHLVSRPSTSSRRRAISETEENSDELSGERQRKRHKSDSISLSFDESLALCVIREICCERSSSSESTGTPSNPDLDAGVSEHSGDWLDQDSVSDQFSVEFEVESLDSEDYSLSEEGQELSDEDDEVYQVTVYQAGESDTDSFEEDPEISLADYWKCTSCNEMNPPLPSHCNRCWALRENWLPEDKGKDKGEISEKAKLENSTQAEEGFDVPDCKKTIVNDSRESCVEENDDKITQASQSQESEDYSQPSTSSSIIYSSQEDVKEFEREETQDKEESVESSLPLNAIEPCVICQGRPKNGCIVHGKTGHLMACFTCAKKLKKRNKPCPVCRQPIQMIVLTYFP
SKKanGAS inh: blocks kanamycin growth of S. pyogenes SKKanGAS strain | BacTiter-Glo, 6 h | 300,000 tested, 1.3% active | inhibition, % at 7.5 µM | AID 1662;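 active means mean replicate score, as percent of positive control median, at least 50; inconclusive means mean below 50 but one replicate at or above 50; inactive means mean and every replicate below 50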;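 further: strain carries kanamycin resistance gene driven by streptokinase promoter and grows in 40 µg/ml kanamycin; loss of luminescence reflects streptokinase promoter inhibition or plain growth inhibition; 0% = median of DMSO wells and 100% = positive control at its reference dose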
Calb FLC: affects C. albicans growth with fluconazole; C. albicans CaCi-2 (fluconazole-resistant clinical isolate) + fluconazole, Alamar Blue growth, 48 h; 300,000 tested, 0.57% active; growth inhibition, % (test concentration not listed);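 active means growth inhibition above about 58% in most replicates, limit read from the data, passing the limit was not always enough; inconclusive means exactly half the replicates above a set limit; inactive means most replicates below a set limit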;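 further: all wells also contain fluconazole at 8 µg/ml as a sub-toxic cotreatment; 0% = median of DMSO wells and 100% = median of geldanamycin control wells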
Beta apoptosis: blocks beta cell apoptosis; INS-1E cytokine-induced death, ATP luminescence, 48 h; percent of positive-control rescue, neutral wells zero; protection from apoptosis, % (test concentration not listed); 300,000 tested, 0.8% active;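 active means Every replicate reaches about 75%, or at least half do and their mean reaches it too, limit read from the data; inconclusive means At least half of replicates reach the limit but their mean does not; inactive means Under half of replicates reach the limit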;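 further: 0% = cytokine-treated negative control wells and 100% = positive control rescue; higher means more ATP so stronger rescue from cytokine killing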
Mdm2-MdmX conf: confirmation of human Mdm2/MdmX interaction inhibitors. shares compounds with Mdm2 MdmX PPI. Mdm2-MdmX binding, luminescent assay. inhibition, % at 8 µM. 10,000 tested, 55% active. AID 489028; in the data active means inhibition above about 40%
FLuc counter: inhibits full-length luciferase, flagging false Mdm2/MdmX hits | shares compounds with Mdm2 MdmX PPI | SaOS-2 full-length luciferase counterscreen, luminescence | inhibition, % at 8 µM | 6,200 tested, 77% active;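 active means mean inhibition at 8 µM reaching about 37%, which flags the compound as non-specific, limit read from the data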;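 further: p53-null SaOS-2 cells with luciferase driven by a doxycycline-inducible promoter; compound on cells about two nights before reading with doxycycline added after day one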
* hit, by the source's call; u = inconclusive; x = no result given.

SMILES	CSC inhib	T cruzi repl	Mdm2 MdmX PPI	SKKanGAS inh	Calb FLC	Beta apoptosis	Mdm2-MdmX conf	FLuc counter
C=CCOc1ccc(C2C(C(=O)c3cccs3)=C(O)C(=O)N2c2nnc(C)s2)cc1 (stereo not drawn)	x	3	-7	20	1	-5	x	x
O=C(Nc1ccc2c(c1)CCC2)c1cnn2c1NC(c1ccco1)CC2C(F)(F)F (stereo not drawn)	-2	x	88*	x	x	10	54*	79*
Cc1ccc(/C=C2\SC(=S)N(CCC(=O)N3CCOCC3)C2=O)cc1	22	-28	57*	-3	2	-51	30	x
O=C(c1ccc2c(c1)OCO2)N(c1ccc(Br)cc1)C1C=CS(=O)(=O)C1 (stereo not drawn)	-13	-26	5	0	-6	0	x	x
CCCC(=O)NC(c1ccc(OC)c(OC)c1)c1cc(Cl)c2cccnc2c1O (stereo not drawn)	-10	56*	73*	23	13	91*	60*	28
O=C(Cc1cccs1)NCc1ccc(Cl)cc1Cl	1	-5	-88	-2	-16	1	x	x
COc1ccc(N2CCN(C(=O)CN3c4cccc5cccc(c45)S3(=O)=O)CC2)cc1	-7	x	-10	x	x	-2	x	x
Cc1ccc(C)c(OCCCN2CCc3ccccc3C2)c1	27	15	-10	-1	-18	x	x	x
CN(C)CCN(C(=O)/C=C/c1cccs1)c1nc2c(F)cc(F)cc2s1	0	34	69*	6	-19	25	42*	29
c1ccc(-c2ccccc2OCCCN2CCCC2)cc1	-1	10	-8	3	0	-1	x	x
CCOC(=O)C(C)(C)N(Cc1cccc(C)c1)S(=O)(=O)c1ccc(Cl)c([N+](=O)[O-])c1	24	1	57*	-5	-1	-10	16	x
O=C(Nc1cccc(-c2csc(Nc3ccc(Cl)cc3)n2)c1)c1cccc(C(F)(F)F)c1	-18	44	58*	44	-6	35	-6	x
CN(C)c1ccc(Sc2nnc(NC(=O)Nc3ccc(Cl)cc3Cl)s2)cc1	-10	12	79*	-9	3	-8	1	x
CC(=O)O[C@H]1[C@@H](O)[C@H](O)[C@H](Oc2c(O)c(C)c3c4c2[C@@H](C)CC[C@@H]4[C@@H](C)C[C@H]3C=C(C)C)O[C@H]1C	106*	x	90*	x	x	8	0	x
COc1ccc(OC)c(-c2csc(NC(=O)Cc3ccc(F)cc3)n2)c1	25	29	34	18	-33	x	x	x
Cc1cc(NC(=O)CSc2nnnn2-c2ccc(C)c(Cl)c2)no1	-21	6	-3	-2	2	-2	x	x
O=C(CN(c1cccc(C(F)(F)F)c1)S(=O)(=O)c1ccc(Cl)c([N+](=O)[O-])c1)NCc1ccccc1Cl	101*	23	73*	22	-7	-9	32	103*
COc1cccc(CNC(=O)c2ccncc2)c1	3	-15	22	-3	-25	-1	x	x
CCc1ccc(NC(=O)c2ccc3c(c2)C(=O)N(CCOC)C3Nc2ccc(CC)cc2)cc1 (stereo not drawn)	12	-17	81*	-2	-3	15	40*	99*
COc1ccc(C(=O)Oc2c(CN3CCOCC3)cc(Cl)c3cccnc23)cc1OC	1	-5	60*	-4	1	7	37	x
CC1=CC(C)(C)N(S(=O)(=O)c2ccc(C)cc2)c2cc(C)ccc21	66	10	54*	2	-12	51	69*	122*
COC(=O)C(C(=O)Nc1ccc(OC)cc1)C1CCCCCC1 (stereo not drawn)	4	-2	56*	1	u	5	40*	66*
Cn1c(Cc2ccccc2)nnc1SCC(=O)Nc1ccc(N2CCOCC2)cc1	-8	-2	-15	-9	-4	4	x	x
O=C(Cc1ccc(Br)cc1)NNC(=O)Nc1ccc(Cl)cc1	4	-4	-13	2	2	1	x	x
CCOC(=O)C(C)(C)N(Cc1cccc(C)c1)S(=O)(=O)c1cccc([N+](=O)[O-])c1	-14	33	14	8	-13	-4	x	x
SMILES	CSC inhib	T cruzi repl	Mdm2 MdmX PPI	SKKanGAS inh	Calb FLC	Beta apoptosis	Mdm2-MdmX conf	FLuc counter
COc1ccc2c(c1)c1nc3n(c(=O)c1n2CC(=O)Nc1cc(C)[nH]n1)CCS3	57	-21	67*	0	4	65	59*	101*
Cc1nn(-c2ccc(F)cc2)c2nc(N)c(C#N)c(-c3cccs3)c12	59	39	41	20	4	25	x	x
Cc1ccc(C(=O)Nc2cnc3ccccc3c2)cc1	20	-16	82*	7	-2	3	-2	x
Cc1cccc(NC(=O)c2cc3c([nH]c4ccccc43)c(C)n2)c1C	-11	2	66*	0	-5	-3	3	x
CC(C)(C)C(=O)O/N=C(\N)c1ccc(Oc2cc(Cl)cc(Cl)c2)c([N+](=O)[O-])c1	22	7	60*	7	-1	9	8	x
Cc1cccc(CNc2ccc(C(CC(N)=O)NC(=O)c3ccccc3)cc2[N+](=O)[O-])c1 (stereo not drawn)	60	0	13	2	-6	-5	x	x
C/C(CCN1CCCCc2nc(C)c(C)cc21)=N\O[C@@H](C)CN1CCCCc2nc(C)c(C)cc21	30	11	-14	0	-11	-7	x	x
O=C(Nc1ccccc1C(=O)Nc1nnc(C(F)(F)F)s1)c1ccccc1	195*	59*	97*	97*	-13	12	97*	20
CC(C)(C)NC(=O)C(c1ccncc1)N(Cc1cccs1)C(=O)Cn1nnc(-c2ccc(F)cc2)n1 (stereo not drawn)	-5	2	53*	5	-22	25	43*	55*
COc1ccc(CCC(=O)OCC(=O)N2CCN(S(=O)(=O)c3ccc(C)cc3C)CC2)cc1	-6	x	-6	x	x	-10	x	x
Oc1ccc(CNc2ccccc2)c2cccnc12	19	-6	86*	-3	4	105*	44*	51*
COc1ccccc1-c1cc(C(=O)Nc2cc(C)nn2-c2ccccc2)no1	40	0	57*	4	6	10	62*	45*
CCC(NC(=S)NCc1ccc(F)cc1)c1ccc(C(C)C)cc1 (stereo not drawn)	52	23	76*	40	-22	17	23	x
COc1ccc2[nH]c(C(=O)N/N=C/c3ccc(OC)c(O)c3)cc2c1	48	-4	56*	-9	-4	38	53*	67*
COc1ccc(CCNCC(O)COc2ccc(Cl)cc2)cc1OC (stereo not drawn)	-4	48	29	-24	-1	-13	x	x
N#Cc1ccc(-c2nc3ccccc3c(=O)n2O)cc1	12	-5	-2	3	-6	-5	x	x
CN1CCN(c2ccc([N+](=O)[O-])cc2C(=O)c2ccccc2)CC1	-6	0	26	1	-5	-11	x	x
